Sampled rows, rich in hits. Any-hit rate of the full collection: about 3.8%.
KCNQ1 act: potentiators or activators of human KCNQ1 potassium channel; P51787; CHO-K1 KCNQ1, thallium flux FluxOR fluorescence; stronger effect = higher value; B-score at 10 µM; 310,000 compounds, 0.35% hits;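 active = fluorescence ratio B-score, a plate-corrected score, at least three library SD, with initial intensity B-score within 5 SD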
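Assay system: CHO-K1 cells stably expressing KCNQ1. Medium: assay buffer for compound exposure, DMSO matched across wells. Timing: 37 °C overnight plating, 90-min dark dye load, 20-min compound pretreatment. Signal: kinetic FluxOR fluorescence, 10 s baseline plus 110 s post-stimulus.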
KCNK9 block: inhibitors of human KCNK9 two-pore domain potassium channel | B-score at 10 µM | HEK293 KCNK9, FluxOR thallium flux fluorescence; stronger effect = lower value | AID 488922 | 310,000 compounds, 1.2% hits | Q9NPC2;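 active = ratio B-score over 3 SD below the library mean, with starting fluorescence within 5 SD of its mean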;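 also: negative B-score means less thallium flux so channel inhibition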
Target sequence (Q9NPC2 whole entry, looked up, the tested form may be a part): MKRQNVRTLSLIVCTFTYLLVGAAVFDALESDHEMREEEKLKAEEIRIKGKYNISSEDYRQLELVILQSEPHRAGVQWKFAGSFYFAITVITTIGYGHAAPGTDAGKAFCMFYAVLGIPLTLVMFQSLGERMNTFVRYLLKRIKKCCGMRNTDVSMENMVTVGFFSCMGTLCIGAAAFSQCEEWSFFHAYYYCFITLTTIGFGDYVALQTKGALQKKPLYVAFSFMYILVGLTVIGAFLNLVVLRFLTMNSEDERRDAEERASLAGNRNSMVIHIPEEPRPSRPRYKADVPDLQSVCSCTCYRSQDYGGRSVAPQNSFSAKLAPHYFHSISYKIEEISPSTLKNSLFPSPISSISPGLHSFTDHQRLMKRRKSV
hERG rescue: hERG (human) protection from proarrhythmic block; Q12809; CHO-hERG, FluxOR thallium flux, dofetilide IC70 present; activation (rescue from dofetilide block), less the hit threshold, % at 10 µM; 310,000 compounds, 0.51% hits; AID 1511;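 active = activation above the mean of controls blocked by dofetilide plus 5 SD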;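 also: thallium influx through hERG after potassium depolarization seen as dye fluorescence rise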
KCNQ1 inh: inhibitors of human KCNQ1 potassium channel; P51787; CHO-K1 KCNQ1, FluxOR thallium flux fluorescence; stronger effect = higher value; B-score at 10 µM; 310,000 compounds, 1.3% hits;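 active = compounds whose thallium flux B-score, printed positive for inhibition, exceeds three library SD while starting fluorescence stays within three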;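 also: channel opened by potassium depolarization with thallium stimulus after 20 min compound exposure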
KCNK3 inh: human KCNK3 channel inhibition, primary screen; O14649; 340,000 compounds, 0.84% hits; CHO-KCNK3 thallium flux, FluxOR fluorescence; stronger effect = lower value; AID 602410; B-score at 10 µM;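 active = B-score under library mean minus 4 SD, starting fluorescence ratio at most library mean plus 5 SD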;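 also: more negative B-score means stronger inhibition of thallium flux through KCNK3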
Target sequence (O14649 whole entry, looked up): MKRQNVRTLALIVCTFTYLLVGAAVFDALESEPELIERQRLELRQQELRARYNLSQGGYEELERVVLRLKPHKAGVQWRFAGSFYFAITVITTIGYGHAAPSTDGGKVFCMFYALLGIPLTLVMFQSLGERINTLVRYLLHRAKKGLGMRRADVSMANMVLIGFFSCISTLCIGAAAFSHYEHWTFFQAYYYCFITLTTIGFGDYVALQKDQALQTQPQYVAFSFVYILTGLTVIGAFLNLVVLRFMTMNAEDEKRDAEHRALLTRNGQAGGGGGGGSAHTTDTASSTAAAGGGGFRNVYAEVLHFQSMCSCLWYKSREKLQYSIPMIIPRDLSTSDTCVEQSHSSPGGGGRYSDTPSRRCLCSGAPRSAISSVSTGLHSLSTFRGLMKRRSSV
Kir21 block: blocks the mouse Kir2.1 inward-rectifier potassium channel | 310,000 compounds, 0.85% hits | B-score at 10 µM | HEK293-Kir2.1, FluxOR thallium flux fluorescence; stronger effect = lower value;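 active = fluorescence ratio B-score at or below minus 3 SD of library scores, with starting-brightness B-score within 2 SD, cut at about -4.2 in these data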;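 also: channel flux triggered by added potassium and thallium sulfate stimulus; B-score of peak minus minimum fluorescence over baseline after thallium stimulus; more negative B-score means stronger Kir2.1 block with less thallium influx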
KCNK9 inh conf: human KCNK9 inhibitor confirmation; HEK293 KCNK9 cells, FluxOR thallium flux fluorescence; 4,900 compounds, 43% hits; shares compounds with KCNK9 block; inhibition, % at 10 µM; AID 492992;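 active = thallium signal inhibited by more than 5 SD of the compound-free buffer control wells, on both duplicate plates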
Kir21 sel: tests whether KCNK9 modulators also affect mouse Kir2.1. Kir2.1 cells, FluxOR thallium flux fluorescence. AID 492993. inhibition, % at 10 µM. shares compounds with KCNK9 block. 4,900 compounds, 4% hits;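 active = thallium signal drop more than 5 SD beyond the mean of the no-compound control wells, seen in both duplicate plates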;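 also: signal is fluorescence rise after thallium addition divided by baseline fluorescence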
HEK293 Tl ctr: non-induced cell nonspecific activity of KCNK9 modulators; shares compounds with KCNK9 block; non-induced KCNK9-HEK293, FluxOR thallium flux; inhibition, % at 10 µM; 4,900 compounds, 40% hits; AID 492997;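 active = thallium signal drop beyond 5 SD of the untreated control mean, on both duplicate plates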
KCNK3 confirm: human KCNK3 channel inhibition, confirmation assay; shares compounds with KCNK3 inh; CHO-KCNK3 thallium flux, FluxOR fluorescence; 0% buffer, 100% carvedilol maximal block; ratio percent of control, % at 10 µM; 2,400 compounds, 99% hits;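 active = ratio percent of control, averaged over triplicates, above buffer control mean plus 5 SD, cut at about 64% in these data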;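 also: ratio is the fluorescence rise from min to max over baseline after thallium stimulus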
KCNK3 uninduced: counter-screen for KCNK3 inhibitors: effect in non-induced cells. shares compounds with KCNK3 inh. non-induced KCNK3 parental cells, FluxOR thallium flux; stronger effect = lower value. thallium flux ratio (lower = more inhibition) at 10 µM. 2,400 compounds, 40% hits. AID 651747;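 active = thallium flux ratio, averaged over three wells, more than 5 SD below the buffer control mean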;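 also: host cells are CHO cells without KCNK3 induction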
Each line names hits and unclear results; the compound was inactive in the other large screens (follow-up assays come after a bar, where shown).

COc1ccc(-c2[nH]c(-c3ccc4c(c3)OCO4)nc2-c2ccccc2)cc1	KCNK9 block -11, KCNQ1 inh 11, KCNK3 inh -10 | KCNK9 inh conf 56% | Kir21 sel inactive | HEK293 Tl ctr 35% | KCNK3 confirm 154 | KCNK3 uninduced 0.11
CCOC(=O)c1nnc(-c2ccccc2)nc1NCc1ccc(Cl)cc1	KCNK9 block -10, KCNK3 inh -9.7 | KCNK9 inh conf 38% | Kir21 sel inactive | HEK293 Tl ctr 43% | KCNK3 confirm 97 | KCNK3 uninduced 0.14
CN(C)S(=O)(=O)c1ccc(Cl)c(NC(=O)CSc2nnnn2-c2ccc(O)cc2)c1	KCNK9 block -12, KCNK3 inh -9 | KCNK9 inh conf 50% | Kir21 sel inactive | HEK293 Tl ctr 28% | KCNK3 confirm 96 | KCNK3 uninduced inactive
Cc1cccc(/C=N/n2c(C)nc3ccccc3c2=O)c1	none
CCOc1cc(S(=O)(=O)Nc2ccc(CC)cc2)ccc1Cl	none | KCNK9 inh conf inactive | Kir21 sel inactive | HEK293 Tl ctr inactive
CCCCCCC(=O)NNC(=O)c1c(O)c2ccccc2n(CCC)c1=O	none
CCCCN(CCCC)S(=O)(=O)c1ccc(NC(=O)c2cccs2)cc1	KCNK9 block -8.64 | KCNK9 inh conf 48.0% | Kir21 sel inactive | HEK293 Tl ctr 44.0% | KCNK3 confirm 120.7 | KCNK3 uninduced 0.154
Clc1ccc(SCCOCCN2CCc3ccccc3C2)cc1	Kir21 block -8.5 | KCNK9 inh conf inactive | Kir21 sel inactive | HEK293 Tl ctr inactive
CSC(=NC#N)N1CCN(C(c2ccccc2)c2ccccc2)CC1	KCNK9 block -9.8 | KCNK9 inh conf 39% | Kir21 sel inactive | HEK293 Tl ctr 35% | KCNK3 confirm 123 | KCNK3 uninduced inactive
COc1ccccc1C(CCN(Cc1cccs1)C(C)=O)c1ccco1 (stereo not given)	KCNK9 block -9.3, KCNK3 inh -13 | KCNK9 inh conf 40% | Kir21 sel inactive | HEK293 Tl ctr 34% | KCNK3 confirm 105 | KCNK3 uninduced inactive
CN(C)c1ccc(/C=N/n2c(-c3ccccc3Br)n[nH]c2=S)cc1	none | KCNK9 inh conf inactive | Kir21 sel inactive | HEK293 Tl ctr inactive
c1ccc(-c2nc3nc4ccccc4nc3n2Cc2ccco2)cc1	none
COc1ccccc1NS(=O)(=O)c1ccc(O)c(C(=O)OCc2cccc([N+](=O)[O-])c2)c1	KCNK9 block -9.2, KCNK3 inh -8.8 | KCNK9 inh conf inactive | Kir21 sel inactive | HEK293 Tl ctr 28% | KCNK3 confirm 99 | KCNK3 uninduced inactive
N#CCCN(Cc1ccccc1)C(=O)c1nccnc1C(=O)O	none
CC(C)[C@H](NC(=O)c1ccccc1)C(=O)OCC(=O)Nc1ncc(Cl)cc1Cl	none (no result: KCNQ1 act, KCNK9 block, hERG rescue, KCNQ1 inh, Kir21 block)
Cc1cc(/C=N/NC(=O)c2cccs2)c(C)n1-c1ccccc1	KCNK9 block -10, KCNK3 inh -10.2 | KCNK9 inh conf 43.0% | Kir21 sel inactive | HEK293 Tl ctr inactive | KCNK3 confirm 118.3 | KCNK3 uninduced 0.139
N#CC1=C(SCC(=O)NC2CC2)NC(=O)C(C#N)C12CCCCC2 (stereo not given)	none
O=C(CNC(=O)c1ccccc1)OCc1nnc(-c2ccccc2)o1	none
COC(=O)[C@H](CCSC)NC(=O)N1CCN(c2cccc(C(F)(F)F)c2)CC1	KCNK9 block -8.8 | KCNK9 inh conf 58% | Kir21 sel inactive | HEK293 Tl ctr inactive | KCNK3 confirm 84 | KCNK3 uninduced inactive
Cc1[nH]n(-c2ccccc2)c(=O)c1C(c1ccccc1[N+](=O)[O-])C(C#N)C#N (stereo not given)	none
Cc1sc(NC(=O)c2ccco2)c(CN2CCN(c3ccccc3)CC2)c1C	KCNK9 block -9.9 | KCNK9 inh conf 35% | Kir21 sel inactive | HEK293 Tl ctr 35% | KCNK3 confirm 113 | KCNK3 uninduced inactive
O=C1C(=O)N(Cc2ccccc2)C(=O)N1CCOc1ccccc1	none (no result: KCNQ1 act, KCNK9 block, hERG rescue, KCNQ1 inh, Kir21 block)
O=C(/C=C/Nc1ccccc1C(F)(F)F)c1ccco1	KCNK9 block -8.8, KCNK3 inh -9.1 | KCNK9 inh conf inactive | Kir21 sel inactive | HEK293 Tl ctr inactive | KCNK3 confirm 90 | KCNK3 uninduced inactive
COc1cc(Cl)c(CN2CCCC(CO)(Cc3ccccc3)C2)cc1OC (stereo not given)	none
CCOc1cccc(C(=O)NC(=S)Nc2ccc3c(c2)OCCO3)c1	none | KCNK9 inh conf inactive | Kir21 sel inactive | HEK293 Tl ctr inactive
CC1CCCCN1S(=O)(=O)c1ccc(NC(=O)c2cccs2)cc1 (stereo not given)	KCNK9 block -8.68 | KCNK9 inh conf 41.0% | Kir21 sel inactive | HEK293 Tl ctr inactive | KCNK3 confirm 88.3 | KCNK3 uninduced inactive
CC(C)CNC(=S)N1CCN(C(c2ccccc2)c2ccccc2)CC1	none
CN1C(=O)c2ccc(NC(=S)NC(=O)C(C)(C)C)cc2C1=O	none
CCCCn1c(SCC(=O)Nc2cc(C)on2)nc2ccsc2c1=O	none
CCN(CC)c1ccc(-c2nn3c(-c4ccccc4OC)nnc3s2)cc1	KCNK9 block -14 | KCNK9 inh conf 43% | Kir21 sel inactive | HEK293 Tl ctr inactive
COc1ccc(C)cc1NC(=O)CSc1nnc(COc2ccccc2)n1Cc1ccco1	none
CCc1cc(=O)oc2cc(C)cc(OCC(=O)N3CCC(C(=O)NC(C)C)(c4ccccc4)CC3)c12	KCNK9 block -18.9, KCNK3 inh -13.5 | KCNK9 inh conf 65.0% | Kir21 sel inactive | HEK293 Tl ctr 26.0% | KCNK3 confirm 100.3 | KCNK3 uninduced inactive
O=C(Nc1cccc(NC(=O)c2ccco2)c1)c1cccc(Br)c1	KCNK9 block -10, KCNK3 inh -13 | KCNK9 inh conf 59% | Kir21 sel inactive | HEK293 Tl ctr inactive | KCNK3 confirm 100 | KCNK3 uninduced inactive

Source: PubChem BioAssay
